Publication PMC3064895 (Cancer Chemotherapy and Pharmacology, 2010)
Values joined by “and” are separate entries in the source; they are usually repeats but may differ in a detail not shown here. Equal values may be shown once. “Also recorded” adds a separate entry of the source. Read-outs that look alike come from different tables or passages of the source.

Columns and labels:
[1] = Plasma pharmacokinetics at steady state of sorafenib; type: in vivo, patients with advanced cancer; conditions: for AUC / Cmax: geometric mean (% CV); for AUC: AUC(0–12), n = 14; for Cmax: C max
[2] = cited from earlier work; for Incidence of treatment-emergent cardiac ischemia/infarction AEs: final safety analysis
[3] = observational study by Schmidinger et al.; cited from earlier work
[4] = Left ventricular ejection fraction; type: in vivo, patients with advanced cancer; conditions: for Mean (SD) change from baseline in LVEF(%): sorafenib 400 mg bid
[5] = Safety: adverse events by NCI-CTCAE v3.0; type: in vivo, patients with advanced cancer; conditions: N = 53
How it was run: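 Patients with advanced cancer took the oral kinase inhibitor at 400 mg bid, continuously, in 28-day cycles. Safety, including laboratory tests, was checked at screening, at baseline and on day 1 of each cycle. Treatment-emergent AEs were graded by NCI-CTCAE v3.0 for incidence, severity, seriousness and drug relationship, and summarized descriptively for all patients with ≥1 dose.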

[6] = human, plasma, oral, 400 mg, plasma, Day 1 of cycle 2, sorafenib 400 mg bid
[7] = human, plasma, oral, 400 mg, plasma, Day 1 of cycle 5, sorafenib 400 mg bid
[8] = plasma, Day 1 of cycle 2, sorafenib 400 mg bid
[9] = plasma, Day 1 of cycle 5, sorafenib 400 mg bid
[10] = retrospective analysis of 18 studies of sorafenib monotherapy

CNC(=O)c1cc(Oc2ccc(NC(=O)Nc3ccc(Cl)c(C(F)(F)F)c3)cc2)ccn1 [sorafenib]
Tmax ([1]; human, plasma, oral, 400 mg): 2 h | AUC [1, 6]: 42800 ng·h/mL | AUC [1, 7]: 36000 ng·h/mL | Cmax [1, 6]: 5400 ng/mL | Cmax [1, 7]: 4300 ng/mL | AUCnorm, geometric mean (% CV) [1, 8]: 7.5 (48.4) kg h/L | C max,norm, geometric mean (% CV) [1, 8]: 1.0 (64.9) kg/L | C trough, geometric mean (% CV) [1, 8]: 4.1 (73.6) mg/L | C trough,norm, geometric mean (% CV) [1, 8]: 0.7 (85.4) kg/L | AUCnorm, geometric mean (% CV) [1, 9]: 6.3 (69.8) kg h/L | C max,norm, geometric mean (% CV) [1, 9]: 0.8 (72.5) kg/L | C trough, geometric mean (% CV) [1, 9]: 3.2 (73.8) mg/L | C trough,norm, geometric mean (% CV) [1, 9]: 0.6 (83.8) kg/L | t max, median (range) [1, 9]: 2.00 (0–8.05) h | Relationship between PK parameters (AUC(0–12), C max) and cardiovascular safety parameters (QT/QTc, LVEF, BP, HR) ([1]; sorafenib and its main metabolites, any time point, data not shown): No correlation; also recorded: No relationship was observed | Patients reporting cardiac ischemia/infarction AEs ([2]; RCC phase III, patients who crossed over from placebo to sorafenib): 1.4% | Incidence of treatment-emergent cardiac ischemia/infarction AEs ([2]; randomized phase III HCC study, placebo […]): 2.7% | Incidence of treatment-emergent cardiac ischemia/infarction AEs ([2]; randomized phase III RCC study, placebo 0.4%): 2.9% | Overall rate of CHF [2, 10]: 1.6% | Overall rate of MI [2, 10]: 1.5% | Treatment-emergent hypertension [2, 10]: 18.6% | Incidence of ≥10 LVEF(%) reduction [3]: 5% | LVEF measurement, individual patient ([4]; RCC patient with diabetes (baseline 67%), Day 1 of cycle 3, MUGA scan): 42.2% | LVEF measurement, individual patient ([4]; RCC patient with diabetes (baseline 67%), repeat MUGA scan (+16 days)): 50% | Mean (SD) change from baseline in LVEF(%) ([4]; primary analysis population, Day 1 of cycle 3 (after 2 cycles)): −0.8 (±8.6) LVEF(%) and −0.8 LVEF(%) | Mean (SD) change from baseline in LVEF(%) ([4]; primary analysis population, Day 1 of cycle 3 (after 2 cycles), listed as Sorafenib): −0.8 (8.6) LVEF(%) | Mean (SD) change from baseline in LVEF(%) ([4]; primary analysis population, Day 1 of cycle 5 (after 4 cycles)): −1.2 (±7.8) LVEF(%) and −1.2 LVEF(%) | Mean (SD) change from baseline in LVEF(%) ([4]; primary analysis population, Day 1 of cycle 5 (after 4 cycles), listed as Sorafenib): −1.2 (7.8) LVEF(%) | Patients with decrease from baseline of ≥10 LVEF(%) ([4]; primary group, after 2 cycles): 12.9% and 13% | Patients with decrease from baseline of ≥10 LVEF(%) ([4]; primary group, after 4 cycles): 4% | Mean decline in LVEF(%) ([4]; primary patient group (n = 24), after 4 cycles): 1.2 LVEF(%) | Mean (SD) change from baseline in LVEF(%) ([4]; secondary analysis population, Day 1 of cycle 3 (after 2 cycles)): −1.0 (8.5) LVEF(%) | Mean (SD) change from baseline in LVEF(%) ([4]; secondary analysis population, Day 1 of cycle 5 (after 4 cycles)): −1.4 (9.4) LVEF(%) | Patients with decrease from baseline of ≥10 LVEF(%) ([4]; secondary group, after 2 cycles): 12.0% | Patients with decrease from baseline of ≥10 LVEF(%) ([4]; secondary group, after 4 cycles): 7.1% | Mean decline in LVEF(%) ([4]; secondary patient group (n = 14), after 4 cycles): 1.4 LVEF(%) | Mean decline in LVEF(%) ([4]; secondary patient group (n = 25), after 2 cycles): 1.0 LVEF(%) | Largest individual decrease in ejection fraction ([4]; single patient without clinical signs of CHF): −24.8 LVEF[%] | LVEF measurement, individual patient ([4]; thymic cancer patient (baseline 72%), repeat ECHO scan (+3 days)): 60–65% | Alopecia, drug-related, Grade ≥3 [5]: 0 (0) n (%) | Alopecia, drug-related, all grades [5]: 13 (25) n (%) | Dermal change, drug-related, Grade ≥3 [5]: 0 (0) n (%) | Dermal change, drug-related, all grades [5]: 6 (11) n (%) | Dermatology—other, drug-related, Grade ≥3 [5]: 1 (2) n (%) | Dermatology—other, drug-related, all grades [5]: 7 (13) n (%) | Diarrhea, drug-related, Grade ≥3 [5]: 1 (2) n (%) | Diarrhea, drug-related, all grades [5]: 15 (28) n (%) | Fatigue, drug-related, Grade ≥3 [5]: 1 (2) n (%) | Fatigue, drug-related, all grades [5]: 8 (15) n (%) | Hand-foot skin reaction, drug-related, Grade ≥3 [5]: 6 (11) n (%) | Hand-foot skin reaction, drug-related, all grades [5]: 16 (30) n (%) | Hypertension, drug-related, Grade ≥3 [5]: 1 (2) n (%) | Hypertension, drug-related, all grades [5]: 6 (11) n (%) | Mucositis, drug-related, Grade ≥3 [5]: 1 (2) n (%) | Mucositis, drug-related, all grades [5]: 8 (15) n (%) | Nausea, drug-related, Grade ≥3 [5]: 0 (0) n (%) | Nausea, drug-related, all grades [5]: 7 (13) n (%) | Pain, extremity—limb, drug-related, Grade ≥3 [5]: 0 (0) n (%) | Pain, extremity—limb, drug-related, all grades [5]: 12 (23) n (%) | Patients discontinued from the study because of AEs [5]: Seven | Patients with dose reductions [5]: 43.4% | Patients with dose reductions because of treatment-emergent AEs [5]: 32.1% | Patients with drug-related treatment-emergent serious AEs [5]: 4% | Patients with treatment interruptions [5]: 75.5% | Patients with treatment interruptions because of treatment-emergent AEs [5]: 43.4% | Rash/desquamation, drug-related, Grade ≥3 [5]: 3 (6) n (%) | Rash/desquamation, drug-related, all grades [5]: 20 (38) n (%)
